From PMC9078949 (RSC Advances, 2018) come the findings set out here.

In one assay the target is T1, CXCR2 (Homo sapiens, UniProt P25025).
T1 sequence (P25025 1-360): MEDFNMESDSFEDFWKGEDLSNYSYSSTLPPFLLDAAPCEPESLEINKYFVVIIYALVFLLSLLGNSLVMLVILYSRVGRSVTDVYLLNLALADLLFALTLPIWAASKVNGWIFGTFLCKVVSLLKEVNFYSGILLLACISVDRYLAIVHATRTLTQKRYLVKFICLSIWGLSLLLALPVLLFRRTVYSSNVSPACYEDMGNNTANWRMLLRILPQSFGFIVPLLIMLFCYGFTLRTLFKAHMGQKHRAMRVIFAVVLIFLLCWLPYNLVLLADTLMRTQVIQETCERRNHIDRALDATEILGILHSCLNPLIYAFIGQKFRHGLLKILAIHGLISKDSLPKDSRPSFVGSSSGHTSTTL
Description: CXCR2 antagonistic activity assay. The class given is cell-based. Summed up: (§1)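 HEK293 cells stably co-expressing Gα16 with either CXCR1 or CXCR2 were seeded and grown for 24 h. They were loaded with 2 μmol L−1 Fluo-4 AM in HBSS (pH 7.4, with BSA and 250 μmol L−1 sulfinpyrazone) for 45 min at 37 °C, and excess dye was removed. Test compound was added for 10 min at room temperature before IL-8 injection. Calcium signal was read at ex 485/em 525 nm. IC50 came from nonlinear regression of log concentration–response curves; each experiment was run ≥3 times.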

A further assay concerns the target T2, CXCR1 (Homo sapiens, UniProt P25024).
T2 sequence (P25024 1-350): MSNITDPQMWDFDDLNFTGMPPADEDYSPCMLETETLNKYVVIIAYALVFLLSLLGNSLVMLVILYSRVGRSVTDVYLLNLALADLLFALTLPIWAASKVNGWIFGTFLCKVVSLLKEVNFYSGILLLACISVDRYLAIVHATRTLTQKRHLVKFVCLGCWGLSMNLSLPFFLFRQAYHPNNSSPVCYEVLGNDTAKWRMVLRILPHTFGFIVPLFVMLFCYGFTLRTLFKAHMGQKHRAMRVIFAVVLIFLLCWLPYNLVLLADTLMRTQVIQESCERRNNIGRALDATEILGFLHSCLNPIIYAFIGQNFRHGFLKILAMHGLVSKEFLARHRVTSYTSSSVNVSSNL
Description: CXCR1 antagonistic activity assay. Format: cell-based. The method, boiled down:
as §1

Take `CC(C)[S+]([O-])c1c(Cl)ccc(Nc2c(NC3C[C@@H]4CC[C@H]3C4)c(=O)c2=O)c1O` (stereo partly drawn) [2d, 3-(((1S,4R)-Bicyclo[2.2.1]heptan-2-yl)amino)-4-((4-chloro-2-hydroxy-3-(isopropylsulfinyl)phenyl)amino)cyclobut-3-ene-1,2-dione]: the results for the IC50 against CXCR2 and at CXCR1 were 0.092 µM and 6.5 µM, respectively. For the same compound, the “Ratio = CXCR1 IC50/CXCR2 IC50 (selectivity for CXCR2 over CXCR1)” value at CXCR2 amounted to 70.7.
`CN(C)C(=O)c1cccc(Nc2c(NCC3C[C@H]4C=C[C@@H]3C4)c(=O)c2=O)c1O` (stereo partly drawn) [1e, 3-((2-((((1S,4S)-Bicyclo[2.2.1]hept-5-en-2-yl)methyl)amino)-3,4-dioxocyclobut-1-en-1-yl)amino)-2-hydroxy-N,N-dimethylbenzamide]: at CXCR2, the IC50 is 2.6 µM and the “Ratio = CXCR1 IC50/CXCR2 IC50 (selectivity for CXCR2 over CXCR1)” value is reported as 11.8. The compound also showed an IC50 against CXCR1 of 30.8 µM.
For `CN(C)C(=O)c1cccc(Nc2c(NC3C[C@H]4CC[C@]3(C)C4(C)C)c(=O)c2=O)c1O` (stereo partly drawn) [1c, 3-((3,4-Dioxo-2-(((1R,4R)-1,7,7-trimethylbicyclo[2.2.1]heptan-2-yl)amino)cyclobut-1-en-1-yl)amino)-2-hydroxy-N,N-dimethylbenzamide] the same measures were 5.5 µM, 6.5 and 35.6 µM.
Consider `CN(C)C(=O)c1cccc(Nc2c(NC3C[C@H]4CC[C@@H](C3)N4C(=O)OC(C)(C)C)c(=O)c2=O)c1O` (stereo partly drawn) [1b, Tert-butyl (1R,5S)-3-((2-((3-(dimethylcarbamoyl)-2-hydroxyphenyl)amino)-3,4-dioxocyclobut-1-en-1-yl)amino)-8-azabicyclo[3.2.1]octane-8-carboxylate], for which the IC50 against CXCR2 and against CXCR1 was over 100 µM in each case.
Regarding `CC(C)S(=O)(=O)c1c(Cl)ccc(Nc2c(NC3C[C@@H]4CC[C@H]3C4)c(=O)c2=O)c1O` (stereo partly drawn) [2c, 3-(((1S,4R)-Bicyclo[2.2.1]heptan-2-yl)amino)-4-((4-chloro-2-hydroxy-3-(isopropylsulfonyl)phenyl)amino)cyclobut-3-ene-1,2-dione], at CXCR2, the IC50 was 0.12 µM and the “Ratio = CXCR1 IC50/CXCR2 IC50 (selectivity for CXCR2 over CXCR1)” value stood at 103.3. On CXCR1, this compound gave an IC50 of 12.4 µM.
`O=C(c1cccc(Nc2c(NC3C[C@@H]4CC[C@H]3C4)c(=O)c2=O)c1O)N1CCCCC1` (stereo partly drawn) [2f, 3-(((1S,4R)-Bicyclo[2.2.1]heptan-2-yl)amino)-4-((2-hydroxy-3-(piperidine-1-carbonyl)phenyl)amino)cyclobut-3-ene-1,2-dione]: at CXCR2, half-maximal inhibition (IC50) required 0.59 µM and the “Ratio = CXCR1 IC50/CXCR2 IC50 (selectivity for CXCR2 over CXCR1)” value was determined as 17.5. Moreover, at CXCR1, the IC50 worked out at 10.3 µM.
On to `Cc1ccc(Nc2c(NC3C[C@@H]4CC[C@H]3C4)c(=O)c2=O)c(O)c1` (stereo partly drawn) [2a, 3-(((1S,4R)-Bicyclo[2.2.1]heptan-2-yl)amino)-4-((2-hydroxy-4-methylphenyl)amino)cyclobut-3-ene-1,2-dione], for which, on CXCR2, the IC50 stood at 3.8 µM and the “Ratio = CXCR1 IC50/CXCR2 IC50 (selectivity for CXCR2 over CXCR1)” value was 22.7. The compound also had an IC50 at CXCR1 of 86.1 µM.
For `Cl.O=C(c1cccc(Nc2c(NC3C[C@@H]4CC[C@H]3C4)c(=O)c2=O)c1O)N1CCNCC1` (stereo partly drawn) [2h, 3-(((1S,4R)-Bicyclo[2.2.1]heptan-2-yl)amino)-4-((2-hydroxy-3-(piperazine-1-carbonyl)phenyl)amino)cyclobut-3-ene-1,2-dione hydrochloride], at CXCR2, the IC50 is 0.53 µM and the “Ratio = CXCR1 IC50/CXCR2 IC50 (selectivity for CXCR2 over CXCR1)” value is over 188.7. This compound came in with a concentration for half-maximal inhibition (IC50) against CXCR1 of over 100 µM.
For `CN(C)C(=O)c1cccc(Nc2c(NC3C[C@H]4C[C@@H]3C3CCC[C@@H]34)c(=O)c2=O)c1O` (stereo partly drawn) [1d, 2-Hydroxy-N,N-dimethyl-3-((2-(((4R,7R,7aR)-octahydro-1H-4,7-methanoinden-5-yl)amino)-3,4-dioxocyclobut-1-en-1-yl)amino)benzamide] the same measures were 1 µM, 6.7 and 6.7 µM.
As to `CC(C)(C)OC(=O)N1CCN(C(=O)c2cccc(Nc3c(NC4C[C@@H]5CC[C@H]4C5)c(=O)c3=O)c2O)CC1` (stereo partly drawn) [2g, Tert-butyl 4-(3-((2-(((1S,4R)-bicyclo[2.2.1]heptan-2-yl)amino)-3,4-dioxocyclobut-1-en-1-yl)amino)-2-hydroxybenzoyl)piperazine-1-carboxylate], at CXCR2, inhibition was half-maximal at 0.42 µM (IC50) and the “Ratio = CXCR1 IC50/CXCR2 IC50 (selectivity for CXCR2 over CXCR1)” value was 13.3. At CXCR1, this compound yielded an IC50 of 5.6 µM.
As for `CN(C)C(=O)c1cccc(Nc2c(NC3C[C@@H]4CC[C@H]3C4)c(=O)c2=O)c1O` (stereo partly drawn) [1a, 3-((2-(((1S,4R)-Bicyclo[2.2.1]heptan-2-yl)amino)-3,4-dioxocyclobut-1-en-1-yl)amino)-2-hydroxy-N,N-dimethylbenzamide], on CXCR2, the midpoint of inhibition, the IC50, lay at 0.062 µM and the “Ratio = CXCR1 IC50/CXCR2 IC50 (selectivity for CXCR2 over CXCR1)” value is given as 113. This compound also came in with an IC50 on CXCR1 of 7 µM.
As for `CN(C)C(=O)c1cccc(Nc2c(NCC3C[C@H]4CC[C@@H]3C4)c(=O)c2=O)c1O` (stereo partly drawn) [1f, 3-((2-((((1R,4S)-Bicyclo[2.2.1]heptan-2-yl)methyl)amino)-3,4-dioxocyclobut-1-en-1-yl)amino)-2-hydroxy-N,N-dimethylbenzamide], the results for the IC50 against CXCR2 and at CXCR1 were 23.6 µM and 48.8 µM, respectively. For the same compound, at CXCR2, the “Ratio = CXCR1 IC50/CXCR2 IC50 (selectivity for CXCR2 over CXCR1)” value is 2.1.
For `N#Cc1ccc(Nc2c(NC3C[C@@H]4CC[C@H]3C4)c(=O)c2=O)c(O)c1` (stereo partly drawn) [2b, 4-((2-(((1S,4R)-Bicyclo[2.2.1]heptan-2-yl)amino)-3,4-dioxocyclobut-1-en-1-yl)amino)-3-hydroxybenzonitrile], on CXCR2, half-maximal inhibition (IC50) was put at 0.45 µM and the “Ratio = CXCR1 IC50/CXCR2 IC50 (selectivity for CXCR2 over CXCR1)” value is recorded as 94.9. The same compound came in with an IC50 against CXCR1 of 42.7 µM.
